Consider five molecules from ChEMBL document CHEMBL3792364, “Identification and biological activity of 6-alkyl-substituted 3-methyl-pyridine-2-carbonyl amino dimethyl-benzoic acid EP4 antagonists” (Bioorg Med Chem Lett, 2016).

The target of series [1] is T1, Prostaglandin E2 receptor EP4 subtype (Homo sapiens, UniProt P35408). Description: Antagonist activity against human EP4 expressed in HEK293 cells assessed as inhibition of PGE2-stimulated production of cAMP incubated for 20 mins by HTRF assay. The class given is functional, cell-based.
Series [2] deals with T1, Prostaglandin E2 receptor EP4 subtype. Description: Antagonist activity against EP4 in human whole blood assessed as reversal of PGE2-mediated suppression of LPS-induced TNF-alpha production preincubated for 30 mins followed by LPS stimulation measured after 20 to 24 hrs by enzyme immunoassay. The class given is tissue-based. The method in brief:
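Pooled blood from donors free of NSAIDs or celecoxib for 48 h and of glucocorticoids for 2 weeks. Blood pretreated 30 min at 37 °C, 5% CO2 with compound in DMSO (7-point curve, triplicate). LPS […] ± 10 nM PGE2 (final) added, then incubated 20–24 h. Plasma TNFα read at A450-A650. IC50 from sigmoidal nonlinear fit; geometric mean of independent runs.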

The nature of series [3]: Aqueous solubility of compound at pH 6 at 2 mM after 20 hrs by HPLC. In kind it is physicochemical. As to conditions: aqueous medium. The gist of the method:
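Samples in DMSO dried 12 h, then redissolved at pH 6 at a 2 mM target concentration. Stirred 20 h, filtered through 0.7 µm GF filter. Filtrate concentration measured by HPLC against a DMSO standard curve.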

≈ marks a conversion by molar mass, not a printed value.

T1 sequence (P35408 whole entry): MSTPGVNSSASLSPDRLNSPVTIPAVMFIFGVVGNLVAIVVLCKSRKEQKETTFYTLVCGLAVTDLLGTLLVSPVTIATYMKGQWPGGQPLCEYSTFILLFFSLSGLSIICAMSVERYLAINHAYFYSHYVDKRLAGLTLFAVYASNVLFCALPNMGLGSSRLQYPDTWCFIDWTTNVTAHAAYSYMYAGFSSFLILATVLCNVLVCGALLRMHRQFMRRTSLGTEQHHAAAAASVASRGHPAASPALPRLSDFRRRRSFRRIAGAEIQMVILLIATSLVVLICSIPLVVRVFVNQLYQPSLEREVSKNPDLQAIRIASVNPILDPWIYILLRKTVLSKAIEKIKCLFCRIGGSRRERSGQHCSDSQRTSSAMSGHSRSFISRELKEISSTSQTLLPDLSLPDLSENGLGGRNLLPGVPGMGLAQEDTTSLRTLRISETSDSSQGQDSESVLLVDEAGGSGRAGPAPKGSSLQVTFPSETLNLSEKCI

A word on the IC50: it is the concentration at which inhibition is half-maximal. As for `COC1CCN(c2ccc(C)c(C(=O)Nc3c(C)cc(C(=O)O)cc3C)n2)CC1`, in series [1], the IC50 amounted to 96.7 nM.

Consider `Cc1ccc(N2CCC(F)(F)CC2)nc1C(=O)Nc1c(C)cc(C(=O)O)cc1C`, for which the IC50 in series [2] came to 1160 nM; in series [1], 1.61 nM.

For `Cc1ccc(N2CCC(CO)C2)nc1C(=O)Nc1c(C)cc(C(=O)O)cc1C` (centres undefined), in series [1], the IC50 is 84 nM.

As usually defined, the solubility is the concentration that dissolves in the medium under given conditions. Higher therefore signals much dissolved substance. Take `Cc1ccc(N2CCC(C)(O)CC2)nc1C(=O)Nc1c(C)cc(C(=O)O)cc1C`: the values for the IC50 in series [2] and in series [1] were 3600 nM and 39.8 nM, respectively. The molecule further had a solubility at 20 h, 2000 µM in series [3] of 817 µg/mL (≈ 2060 µM).

Take `Cc1ccc(N2CCCC(CO)C2)nc1C(=O)Nc1c(C)ccc(C(=O)O)c1C` (centres undefined): the IC50 in series [2] was determined as 2890 nM; in series [1], 14.2 nM.
